What was measured:
LNCaP [1] = assay: Growth inhibition of human LNCAP cells after 4 days by MTT assay in presence of 10% fetal bovine serum; format: functional, cell-based; details: 96 h
Summary of the method: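 LNCaP cells were cultured in MEM with 10% FBS in 96-well plates against 0.1% DMSO vehicle. Viable cells were estimated by MTT conversion to formazan, read as absorbance at 550 nm. IC50 was derived from growth inhibition relative to vehicle. Values are mean ± SEM.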

MCF7 [2] = assay: Growth inhibition of human MCF7 cells at 10 uM after 4 days by MTT assay in presence of 10% fetal bovine serum relative to control; format: functional; details: MCF7, 96 h, read-out: GI
Summary of the method: (§1)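 LNCaP or MCF-7 cells in MEM with 10% FBS were given test compound at 10 µM or 0.1% DMSO vehicle; MCF-7 exposure was four days. MTT read-out at 550 nm. Inhibition was calculated as (OD vehicle − OD test) × 100 / OD vehicle. Values are mean ± SEM, n = 4, ANOVA versus vehicle.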

LNCaP [3] = assay: Growth inhibition of human LNCAP cells at 10 uM after 4 days by MTT assay in presence of 10% fetal bovine serum relative to control; format: functional; details: 96 h, read-out: GI; summary of the method: as §1
MCF7 [4] = assay: Growth inhibition of human MCF7 cells at 10 uM after 4 days by MTT assay in presence of 5% heat-inactivated fetal bovine serum treated with dextran-coated charcoal and 17-beta-estradiol relative to ICI-182780; format: functional; details: MCF7, 96 h, read-out: GI
Summary of the method: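 MCF-7 cells in MEM with 5% dextran-coated-charcoal-treated heat-inactivated FBS plus 1 nM 17β-estradiol were exposed for four days to test compound (10 µM), ICI 182,780 (1 µM) or vehicle. MTT absorbance was read at 550 nm. Effect was calculated as (OD vehicle − OD test) × 100 / (OD vehicle − OD ICI 182,780). Values are mean ± SEM of at least three assays.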

MCF7 [5] = assay: Growth inhibition of human MCF7 cells after 4 days by MTT assay in presence of 5% heat-inactivated fetal bovine serum treated with dextran-coated charcoal and 17-beta-estradiol; format: functional, cell-based; details: MCF7, 96 h
LNCaP [6] = assay: Growth inhibition of human LNCAP cells at 1 uM after 4 days by MTT assay; format: functional; details: 96 h, read-out: GI
LNCaP [7] = assay: Cytotoxicity against human LNCAP cells after 4 days by MTT assay; format: functional, cell-based; details: 96 h
Summary of the method: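 LNCaP cells grown in minimal essential medium with 10% FBS, exposed to secosterols for four days in 96-well plates, with 0.1% DMSO as vehicle. Viable cells were estimated from MTT conversion to formazan, read at 550 nm. Absorbance was expressed relative to vehicle (100%), and IC50 was taken from growth inhibition, mean ± SEM of ≥3 independent assays.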

MCF7 [8] = assay: Growth inhibition of human MCF7 cells at 1 uM after 4 days by MTT assay; format: functional; details: MCF7, 96 h, read-out: GI
MCF7 [9] = assay: Cytotoxicity against human MCF7 cells after 4 days by MTT assay; format: functional, cell-based; details: MCF7, 96 h
Summary of the method: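 MCF-7 cells in minimal essential medium, with either 10% FBS or 5% dextran-charcoal-treated FBS plus 1 nM 17β-estradiol, were exposed to secosterols for four days. Vehicle was 0.1% DMSO. Read-out was MTT formazan absorbance at 550 nm, expressed as % of vehicle. IC50 was derived from growth inhibition, mean ± SEM of ≥3 independent assays.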

MCF7 [10] = assay: Growth inhibition of human MCF7 cells after 4 days by MTT assay in presence of 10% fetal bovine serum; format: functional, cell-based; details: MCF7, 96 h
K562 = assay: Cytotoxicity against human K562 cells; format: functional, cell-based
HeLa = assay: Cytotoxicity against human HeLa cells; format: functional, cell-based

Structure (SMILES): CC(=O)OCC[C@]1(C)[C@@H]([C@H](C)/C=C\C(C)C(C)C)CC[C@H]1C1=C[C@H](O)[C@H]2C[C@@H](O)CC[C@]2(C)C1=O (some centres not stated)
- IC50 (LNCaP [1]): 6.7 µM
- inhibition of growth at 10 µM (MCF7 [2]): 27%
- inhibition of growth at 10 µM (LNCaP [3]): 45%
- inhibition of growth at 10 µM (MCF7 [4]): 62%
- IC50 (MCF7 [5]): 6 µM

Structure (SMILES): C[C@]12CC[C@@H]3c4ccc(O)cc4C[C@@H](CCCCCCCCC[S+]([O-])CCCC(F)(F)C(F)(F)F)[C@H]3[C@@H]1CC[C@@H]2O (some centres not stated) [FULVESTRANT]
- inhibition of growth at 1 µM (LNCaP [6]): 100%
- IC50 (LNCaP [7]): 0.018 µM
- inhibition of growth at 1 µM (MCF7 [8]): 100%
- IC50 (MCF7 [9]): 0.018 µM

Structure (SMILES): C=C(CC[C@@H](C)[C@H]1CC[C@@H](C2=C[C@H](O)[C@H]3C[C@@H](O)CC[C@]3(C)C2=O)[C@]1(C)CCOC(C)=O)C(C)C
- inhibition of growth at 10 µM (MCF7 [2]): ≤ 10%
- inhibition of growth at 10 µM (LNCaP [3]): ≤ 10%
- inhibition of growth at 10 µM (MCF7 [4]): 50%
- IC50 (MCF7 [5]): 3.8 µM

Structure (SMILES): CCC(C)/C=C/[C@@H](C)[C@H]1CC[C@@H](C2=C[C@H](O)[C@H]3C[C@@H](O)CC[C@]3(C)C2=O)[C@]1(C)CCOC(C)=O (some centres not stated)
- IC50 (LNCaP [1]): 5.4 µM
- inhibition of growth at 10 µM (MCF7 [2]): 49%
- IC50 (MCF7 [10]): 7 µM
- inhibition of growth at 10 µM (LNCaP [3]): 83%
- inhibition of growth at 10 µM (MCF7 [4]): 90%
- IC50 (MCF7 [5]): 5.4 µM

Structure (SMILES): CC(=O)OCC[C@]1(C)[C@@H]([C@H](C)/C=C/C(C)C)CC[C@H]1C1=C[C@H](O)[C@H]2C[C@@H](O)CC[C@]2(C)C1=O
- IC50 (LNCaP [1]): 7 µM
- inhibition of growth at 10 µM (MCF7 [2]): 34%
- IC50 (MCF7 [10]): 7.6 µM
- inhibition of growth at 10 µM (LNCaP [3]): 76%
- inhibition of growth at 10 µM (MCF7 [4]): 86%
- IC50 (MCF7 [5]): 7.4 µM
- IC50 (K562): 6.5 µM
- IC50 (HeLa): 7 µM
